# Reference: publication PMC7359938 (Clinical and Translational Science, 2020)
# How the values were obtained:
# [1] = cited from earlier work
# [2] = system: VMAT2; settings: in vitro, rats; ref Teva Pharmaceuticals, data on file; cited from earlier work
# [3] = pivotal randomized controlled study; cited from earlier work
# [4] = Safety and tolerability evaluation; type: in vivo, human
# Procedure, shortened: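 Fasted healthy men and women (21) received a single oral 25 mg dose with 250 mL water in a double-blind two-period crossover (5-day inpatient stays, ≥7-day washout). Safety covered everyone given at least one dose. Twelve-lead ECG was taken predose and at 1, 2 and 24 h. Hematology, serum chemistry and urinalysis were done at admission and at ~24 and 72 h after ≥10 h fasting. Results were summarized by treatment.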
# [5] = Study AUS‐SD‐809‐CTP‐06, single 25 mg dose
structure (smiles),measurement,setting,value
"COc1cc2c(cc1OC)[C@H]1CC(=O)[C@H](CC(C)C)CN1CC2 (racemic) [Tetrabenazine, cis‐rac –1,3,4,6,7,11b‐hexahydro‐9,10‐dimethoxy‐3‐(2‐methylpropyl)2H‐benzo[a]quinolizin‐2‐one]",BDDCS classification,[1],Class II
same,Effect of deuteration on binding to VMAT2,[2],did not change the binding
same,Patients requiring dose reduction for intolerability,[3],44%
same,Reported events of dizziness,[4]; Study AUS‐SD‐809‐CTP‐06,three
same,Number of subjects with at least one treatment‐emergent adverse event (TEAE),[4]; [5],9
same,Percentage of subjects with at least one treatment‐emergent adverse event (TEAE),[4]; [5],45%
same,Subjects with headache,[4]; [5],15%
same,Subjects with nausea,[4]; [5],15%
same,Subjects with somnolence,[4]; [5],10%
same,Tolerability of single doses,"[4]; both studies, incl. 14C‐labeled analogues",well‐tolerated
same,Serious or severe TEAEs,[4]; either study,no serious or severe TEAEs
same,"Clinical laboratory assessments, vital signs parameters, ECG measurements, physical examinations",[4]; following either treatment,no clinically significant findings
